From ChEMBL document CHEMBL3585284, “Preparation and biological evaluation of conformationally constrained BACE1 inhibitors” (Bioorg Med Chem, 2015)

Experiments:
P-gp [1] = experiment: Efflux ratio in P-gp expressing MDCK cells; assay type: ADME, cell-based, Canis lupus familiaris; conditions: dog, MDCK-MDR1
[2] = Dissociation constant, pKa of the compound; assay type: physicochemical
P-gp [3] = experiment: Permeability in P-gp expressing MDCK cells; assay type: ADME, cell-based, Canis lupus familiaris; conditions: dog, MDCK-MDR1; read-out: permeability
[4] = Drug metabolism in mouse microsomes; assay type: ADME, Microsome
Brain = experiment: Drug level in brain of PDAPP (V717F) transgenic mouse at 100 mg/kg, sc; assay type: ADME, organism-based; conditions: in vivo, read-out: Drug uptake
In short: (§1)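 Brain and plasma samples from PDAPP mice dosed subcutaneously were homogenized (brain) and mixed with methanol/acetonitrile (1:1, v/v) containing internal standard to precipitate protein. After centrifugation, supernatant was diluted 4-fold with water/methanol (1:1, v/v). Drug was quantified against calibration standards by LC–MS/MS on a C18 column.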

Plasma = experiment: Plasma concentration in PDAPP (V717F) transgenic mouse at 100 mg/kg, sc; assay type: ADME, organism-based; conditions: in vivo; in short: as §1

efflux ratio (P-gp [1])	pKa [2]	Papp (P-gp [3]) [×10⁻⁶ cm/s]	Drug metabolism [4]	concentration (Brain) [µM]	concentration (Plasma) [µM]	Structure (SMILES)
8.5	9	2.2				Cl.NC1=N[C@]23CC[C@H](NC(=O)c4cccc(Cl)c4)C[C@@H]2[C@@H](COC3)S1
2.7		7.2				NC1=NC2CCC(OC(=O)c3cccc(Cl)c3)CC2CS1.O=C(O)C(F)(F)F (stereo not given)
			metabolite_notdetected	0.61	6.7	NC1=N[C@]23CC[C@H](NC(=O)c4cccc(Cl)c4)C[C@@H]2[C@@H](COC3)S1
10	9.7	2.9				Cl.NC1=NC2CCC(NC(=O)c3cccc(Cl)c3)CC2CS1 (stereo not given)
	8.2					NC1=NC23CCC(NC(=O)c4cccc(Cl)c4)CC2(COC3)CS1 (racemic)
			metabolite_notdetected	0.75	9.3	NC1=NC2CCC(NC(=O)c3cccc(Cl)c3)CC2CS1 (stereo not given)
